The record followed here is ChEMBL document CHEMBL1135355, “Synthesis of novel water soluble benzylazolium prodrugs of lipophilic azole antifungals” (Bioorg Med Chem Lett, 2002).

Where only a bound is given, the exact number is not on record here.

For data set [1], the system named is Rattus norvegicus. Briefly: Effective dose required to inhibit the pulmonary […] infection was determined in rat by peroral administration. It counts as functional. The following applies: po. In a few lines:
(§1)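 Pulmonary A. fumigatus CF437 model in male Fisher rats immunosuppressed with cortisone acetate before infection. Dosed twice on the first day and once daily over the following 4 days, iv or po as the line states. ED50 determined on day 14.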

Data set [2] deals with Rattus norvegicus. Put plainly: Effective dose required to inhibit the systemic […] infection was determined in rat by peroral administration. It counts as functional. The following applies: po. In short, it runs like this:
(§2)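 Systemic A. fumigatus CF437 infection in male Fisher rats. Treatment twice on day 1, then once daily for the next 4 days, iv or po as the line states. ED50 taken on day 14.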

Data set [3] is described as follows: Solubility of the prodrug in water was determined. It counts as physicochemical. The following applies: buffer.
Data set [4] concerns Rattus norvegicus. Put plainly: Effective dose required to inhibit the systemic Candida albicans infection was determined in rat by peroral administration. It counts as functional. The following applies: po. In short, it runs like this: (§3)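 Male Fisher rats infected systemically with C. albicans ATCC48130. Dosing at 0, 4, 24 and 48 h post-infection, given iv or po as the line states. ED50 derived on day 14.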

Data set [5] has as its system Rattus norvegicus. Briefly: Effective dose required to inhibit the systemic […] infection was determined in rat by intravenous administration. It counts as functional. In short, it runs like this: as §2
The test system of data set [6] is Rattus norvegicus. Put plainly: Effective dose required to inhibit the systemic Candida albicans infection was determined in rat by intravenous administration. It counts as functional. In short, it runs like this:
as §3

Data set [7] is described as follows: Conversion rate of the prodrug in human plasma. It counts as ADME, cell-free. In a few lines: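 Disappearance of prodrug through ester hydrolysis was followed, and the rate was expressed as half-life (T1/2, min).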
Data set [8] has as its system Rattus norvegicus. Briefly: Effective dose required to inhibit the pulmonary […] infection was determined in rat by intravenous administration. It counts as functional. In a few lines:
as §1

Regarding `C[C@@H](c1nc(-c2ccc(C#N)cc2)cs1)[C@](O)(Cn1cncn1)c1ccc(F)cc1F` [RAVUCONAZOLE], the ED50 was determined as 19 µmol/kg in data set [1], 11 µmol/kg in data set [2] and 1.6 µmol/kg in data set [4]. In addition, the Solubility in data set [3] was below 1 µg/mL.
`CNCC(=O)Oc1c(C)cc(C[n+]2cnn(C[C@](O)(c3ccc(F)cc3F)[C@@H](C)c3nc(-c4ccc(C#N)cc4)cs3)c2)cc1C.Cl.[Br-]`: the ED50 in data set [5] came to 17 µmol/kg; in data set [6], 4.6 µmol/kg; in data set [1], 17 µmol/kg; in data set [2], 19 µmol/kg; in data set [8], 8 µmol/kg; in data set [4], 4.7 µmol/kg. In data set [7], the T1/2 was below 0.033 h. Besides, the Solubility in data set [3] came to 49000 µg/mL.
Consider `Cc1cc(C[n+]2cnn(C[C@](O)(c3ccc(F)cc3F)[C@@H](C)c3nc(-c4ccc(C#N)cc4)cs3)c2)cc(C)c1OC(=O)[C@@H]1CCCN1.O=C(O)C(F)(F)F.[Br-]`, for which the ED50 in data set [5] was above 35 µmol/kg; in data set [6] it was 3.5 µmol/kg; in data set [1], 18 µmol/kg; in data set [2], above 55 µmol/kg; in data set [8], 17 µmol/kg; in data set [4], below 2.1 µmol/kg. In data set [7], the T1/2 was found to be 2.1 h. Besides, in data set [3], the Solubility is above 5000 µg/mL.
